Experimental data collected from several papers.
Converted amounts (≈) assume the structure as drawn.
Organism: Mycobacterium tuberculosis

CC[C@@H](CO)NCCN[C@@H](CC)CO
IC90 (microbial growth; H37RV): 4.61 µM

CO[C@H]1/C=C/O[C@@]2(C)Oc3c(C)c(O)c4c(O)c(c(/C=N/N5CCN(C)CC5)c(O)c4c3C2=O)NC(=O)/C(C)=C\C=C\[C@H](C)[C@H](O)[C@@H](C)[C@@H](O)[C@@H](C)[C@H](OC(C)=O)[C@@H]1C
inhibition (microbial growth; H37RV; 12.5 µg/mL): 97%

COC(=O)c1cc(-c2cccc(NC(=O)Nc3cccc(C(F)(F)F)c3)c2)on1
MIC (microbial growth; ATCC27294 H37RV; 7 days): 2 µg/mL (≈ 4.93 µM)

NNC(=O)c1ccncc1
MBC (microbial killing; H37RV; 7 days): 30.7 µg/mL

O=[N+]([O-])c1ccc(/C=N/Nc2nc(Nc3ccccc3)nc(N3CCOCC3)n2)o1
MBC (microbial killing): 1.6 µM

CCCCCCC#Cc1cncc(-c2nnc(SCc3ccc([N+](=O)[O-])cc3)n2C)c1
IC90 (microbial growth; ERDMAN): > 50 µM

Cc1ccc(NC(=O)c2cc(N3CCNCC3)cc(C(F)(F)F)c2)cc1Nc1nccn1-c1cc(NC2CC2)ncn1
MIC50 (microbial growth; H37RV): 0.63 µM (≈ 0.364 µg/mL)

[H]/N=C(/N)N[C@H]1[C@H](O)[C@@H](O)[C@H](O[C@@H]2O[C@@H](C)[C@](O)(C=O)[C@H]2O[C@@H]2O[C@@H](CO)[C@H](O)[C@@H](O)[C@@H]2NC)[C@@H](N/C(N)=N\[H])[C@@H]1O
IC50 (microbial growth; H37RV): 200 nM

NNC(=O)c1ccncc1
IC90 (microbial growth; ERDMAN): > 1 µM

COC(=O)c1cc(-c2cccc(NC(=S)Nc3ccc(F)cc3F)c2)on1
MIC (microbial growth; ATCC27294 H37RV; 7 days): 2 µg/mL (≈ 5.14 µM)

CCCCCCC#Cc1cncc(-c2nnc(SCc3ccc(Cl)c(F)c3)n2C)c1
IC50 (microbial growth; ERDMAN): 5400 nM

Cc1cn(-c2cc(C(=O)Nc3ccc(C)c(Nc4nccn4-c4cc(NC5CC5)ncn4)c3)cc(C(F)(F)F)c2)cn1
MBC (microbial killing; H37RV; 5 days): 2.5 to 5 µM

CO[C@H]1/C=C/O[C@@]2(C)Oc3c(C)c(O)c4c(O)c(c(/C=N/N5CCN(C)CC5)c(O)c4c3C2=O)NC(=O)/C(C)=C\C=C\[C@H](C)[C@H](O)[C@@H](C)[C@@H](O)[C@@H](C)[C@H](OC(C)=O)[C@@H]1C
MIC (microbial growth; H37RV): 0.05 µg/mL (≈ 0.0608 µM)

CCCCCCC#Cc1cncc(-c2nnc(SCc3cc([N+](=O)[O-])cc([N+](=O)[O-])c3)n2C)c1
IC50 (microbial growth): 61 nM

COC(=O)c1cc(-c2cccc(NC(=O)NCc3ccccc3)c2)on1
MIC (microbial growth; ATCC27294 H37RV; 7 days): 4 µg/mL (≈ 11.4 µM)

O=C(C[n+]1cn(Cc2cccc(Cn3c[n+](CC(=O)c4ccccc4)c4ccccc43)n2)c2ccccc21)c1ccccc1
MBC (microbial killing; H37RV; 21 days): 100 µM

COC(=O)c1cc(-c2cccc(NC(=O)Nc3c(C)cccc3C)c2)on1
MIC (microbial growth; ATCC27294 H37RV; 7 days): 64 µg/mL (≈ 175 µM)

CCCCCCC#Cc1cncc(-c2nnc(SCc3ccc([N+](=O)[O-])o3)n2C2CC2)c1
IC50 (microbial growth; ERDMAN): 48 nM
